In PubChem BioAssay AID463104 (Sanford-Burnham Center for Chemical Genomics, 2010):
The whole screen tested about 330,000 compounds, of which about 1,100 (0.33%) were called active. The sample as a whole holds a higher share of actives than the screen did. A number with no mark means an inactive call.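 How the source made its calls: active means versus positive control, 20 µM dose yields 30% or more activation; inactive means the rest.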

Assay: activators of adaptive XBP1 UPR arm, primary screen, cell-based, CHO-XBP1 luciferase reporter, luminescence, uHTS (AID 463104);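 further: 100% = tunicamycin at 10 µg/mL and 0% = DMSO only wells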
Details: IRE1-XBP1 UPR activation, at 20 µM, active compounds read high, percent of tunicamycin response, DMSO as zero
Method in brief: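 Test system: CHO-XBP1 luciferase reporter cells | Buffer or medium: Serum-containing F12 medium, 10% FBS | Schedule: 6 h compound exposure at 37 °C, 5% CO2 | Detection: Steady-Glo luciferase glow luminescence, 10 min after reagent addition | Read-out basis: Activation, % of tunicamycin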
In the case of `Cc1ccc(OCC(=O)Nc2ccc(NC(=O)c3cccs3)cc2)c(C)c1`, the activation was 10.1%. With `Cc1cccc(Nc2nc3c(S(=O)(=O)c4ccccc4)nnn3c3ccccc23)c1C` the activation was 94% (active). With `CCCCCC(=O)NC(=S)NNC(=O)c1ccc([N+](=O)[O-])cc1` the activation was 1.01%. `Cc1ccc(-c2ccc(/C=C(\C#N)C(N)=S)o2)c([N+](=O)[O-])c1` gave an activation of -0.81%. `CCN(CC(=O)NCC(=O)Nc1cccc(C)c1C)Cc1ccccc1` gave an activation of -5.66%. With `Cc1cc(NC(=O)CSc2nc3cc(Cl)ccc3c(=O)n2Cc2ccco2)no1` the activation was 95.4% (active). `c1ccc(-c2ccnc3nc(-n4cccc4)nn23)cc1` gave an activation of 0.42%. For `CC(=O)NC(CC(=O)Nc1cccc(S(=O)(=O)N2CCCC2)c1)c1ccccc1` (configuration not stated), the activation was -4.34%. For `C=CCNc1nc(N)c([N+](=O)[O-])c(NC2CCCCC2)n1`, the activation was 32% (active). With `CC1CCN(C(=O)COC(=O)c2cc(=O)[nH]c3ccccc23)CC1` the activation was -0.76%. For `Cn1c2ccccc2c2c(C(=O)N3CCN(c4ccc(F)cc4)CC3)cn(C3CCCC3)c(=O)c21`, the activation was 6.07%. With `COC(=O)C1=C(O)/C(=C/c2ccc(OCC(=O)Nc3ccccc3)cc2)N=C1C` the activation was -5.1%. Work on `Cc1ccc(-n2c(O)c(C=Nc3ccc(S(=O)(=O)Nc4ncccn4)cc3)c3ccccc3c2=O)cc1C` yielded an activation of -1.86%. For `Cc1ccc(CN2CCN(/N=C/c3cccnc3)CC2)c(C)c1`, the activation was 1.33%. `Cc1ccc(CC2S/C(=C(/C#N)C(=O)N3CCOCC3)N(c3ccccc3)C2=O)cc1` (configuration not stated) showed an activation of -1.89%. Work on `Cc1[nH]c(=O)c(C(=O)/C=C/c2ccccc2)c2c1CCCC2` yielded an activation of -0.32%. `COc1ccc(-c2cc(=O)oc3cc(OCC(=O)N(C)C4CCS(=O)(=O)C4)ccc23)cc1` (configuration not stated) gave an activation of -1.57%. Work on `CCCNC(=O)CCn1nc(-c2ccccc2)c2ccccc2c1=O` yielded an activation of 1.25%. With `c1ccc(-n2nnnc2NC2CCCCCC2)cc1` the activation was -3.04%. For `COc1ccc(NC(=O)/C(C#N)=C\c2cc(OC)c(OCc3ccc(C(=O)O)cc3)cc2Br)cc1`, the activation was -2.72%. With `Cc1ccc(SC(=O)COc2ccc(C)c(C)c2)cc1` the activation was 65.8% (active). For `Nc1nc(COC(=O)CCC(=O)c2ccc(Cl)cc2)nc(Nc2ccccc2)n1`, the activation was 1.72%. With `CCOC(=O)c1c(NC(=O)c2ccc(S(=O)(=O)N(C)CC3CCCO3)cc2)sc2c1CC(C)(C)NC2(C)C` (configuration not stated) the activation was -6.05%. `Cc1cc(NC(=O)CSc2nc3ccccc3n2CC(C)C)no1` showed an activation of -4.54%. With `CC(=O)Nc1ccc(Nc2nc3c(S(=O)(=O)c4ccc(C)c(C)c4)nnn3c3ccccc23)cc1` the activation was 3.91%. For `Cc1ccc(-c2nnc(-c3ccc(NC(=O)c4cccs4)cc3)o2)cc1`, the activation was 198% (active). Work on `COc1cc(NC(=O)c2[nH]cnc2C(N)=O)cc(C(=O)Nc2cccc(C(F)(F)F)c2)c1` yielded an activation of -2.27%. For `O=c1c(Cl)c(NCc2ccc(F)cc2Cl)cnn1C12CC3CC(CC(C3)C1)C2`, the activation was -1.62%. With `CN(C)C(=O)CCc1ccc2c3c([nH]c2c1)[C@]1(CCc2ccccc2)[C@@H](C(=O)N2CCCCC2)C[C@H](CC(=O)NCCC2=CCCCC2)C(=O)N1CC3` the activation was 37.8% (active). For `CSc1ncc(Sc2ccccc2)c(C(=O)O)n1`, the activation was -3.45%. For `O=C(Nc1ccc2nc3n(c(=O)c2c1)CCCC3)c1ccc(Cl)nc1`, the activation was 2.35%. `O=C(/C=C/c1ccc(N2CCOCC2)cc1)c1ccccc1` gave an activation of 2.92%. In the case of `O=C(COc1ccc(Cl)cc1)Nc1ccc2oc(=O)ccc2c1`, the activation was -0.7%. `COCCCNC(=O)[C@H]1N2C(=O)c3ccccc3C2SC1(C)C` (some centres not stated) gave an activation of 5.98%. In the case of `CSc1nc(-c2ccccc2)nc(C(Cl)Cl)n1`, the activation was 31.3% (active). `Cc1c(Br)c([N+](=O)[O-])nn1C(C)C(=O)Nc1nccs1` (configuration not stated) showed an activation of -1.86%. In the case of `CN1C(=O)/C(=C/c2ccc(C(=O)NC3CCCC3)cc2)Oc2ccccc21`, the activation was 33.7% (active). For `N#CCC(=O)N/N=C/c1cn(Cc2ccc3ccccc3c2)c2ccccc12`, the activation was 77.3% (active). Work on `Cc1ccc(S(=O)(=O)c2nnn3c2nc(N2CCN(c4ccccn4)CC2)c2ccccc23)cc1` yielded an activation of -2.5%. For `Cc1nc2cc(NC(=O)CSc3nc4c(C)cccc4cc3C#N)ccc2s1`, the activation was 30.2% (active). `COCCNC(=O)c1ccc2c(c1)ncn2-c1ccc(C)c(Cl)c1` gave an activation of -1.46%. With `CC(C)=CCCC1(C)C=Cc2c(ccc3c2[nH]c2cc(O)c(C)cc23)O1` (configuration not stated) the activation was 46.1% (active). For `CCCc1ccc(OCc2ccc(C(=O)N/N=C/c3cccc([N+](=O)[O-])c3)o2)c(OC)c1`, the activation was 35.5% (active). `O=C(NCC1(N2CCCCC2)CCCCC1)c1ccc(NS(=O)(=O)c2ccc(F)cc2)cc1` showed an activation of 0.16%. Work on `CC(Cc1cccs1)N(Cc1ccc(Cl)cc1)C(=O)c1ccncc1` (configuration not stated) yielded an activation of -2.77%. `Cc1cc2c(C)nc(N/N=C/c3ccccc3)nc2o1` gave an activation of 4.19%. Compound `Cc1ccc(C)c(NC(=O)CN(C)C(=O)c2ccc3ncsc3c2)c1` has an activation of -1.06%. With `CCOc1ccc(NS(=O)(=O)c2ccc(C(=O)NCC(c3ccccc3OC)N3CCCC3)cc2)cc1` (configuration not stated) the activation was -3.45%. With `C=CCNC(=O)c1ccccc1NC(=O)c1ccc(Cl)c(S(=O)(=O)Nc2cccc(C)c2C)c1` the activation was 0.62%. In the case of `CCn1c(SCC(=O)NNC(=O)c2ccc(OC)cc2)nnc1C(C)C`, the activation was -2.62%. In the case of `Cc1ccc(Nc2nc(N)nc(CN3CCN(Cc4ccccc4)CC3)n2)cc1Cl`, the activation was 3.65%. In the case of `CCc1nn(-c2cc(Oc3cccc4ccccc34)nc(-c3ccccc3)n2)c(N)c1C#N`, the activation was 79.6% (active). `CCOC(=O)c1c(NC(=O)CCl)sc(C(=O)N(CC)CC)c1C` gave an activation of 11.5%. In the case of `CCCc1nc2ccccc2c(=O)n1/N=C/c1ccc(O)c(O)c1`, the activation was 40.8% (active). With `CN(C)CCCN(C(=O)c1ccc(S(=O)(=O)N2CCCCCC2)cc1)c1nc2ccc(Br)cc2s1` the activation was 46.6% (active). `CCOC(=O)/C=C/c1ccc(C(F)(F)F)cc1S(=O)(=O)NC(C)(C)C` gave an activation of 3.87%. With `O=C(N/C(=C/c1ccc(Cl)cc1)C(=O)N1CCCCC1)c1ccco1` the activation was -3.57%. Compound `CCC1CCC/C1=N\NC(=O)c1ccc(Cl)cc1` (configuration not stated) has an activation of 2.16%. For `Cc1cccc(NC(=O)c2ccc(S(=O)(=O)N(C)c3ccccc3)cc2)n1`, the activation was -2.2%. In the case of `COc1ccc(CNC(=O)/C(C#N)=C/c2cccc(OC)c2OC)cc1`, the activation was 36.8% (active). `COc1ccc(C2CC(=O)Nc3sc(=N)c4c(N)c(C#N)c(N)nc4c32)cc1OC` (configuration not stated) showed an activation of 2.45%. In the case of `Cc1ccnc2nc(C(=O)Nc3nnc(-c4ccccc4)o3)nn12`, the activation was 2.49%. In the case of `Cc1ccc(C(=O)N/C(=C/c2ccc(-c3cccc([N+](=O)[O-])c3)o2)C(=O)NCCCN(C)C)cc1`, the activation was 0.17%. In the case of `O=C(C[C@H]1C/C=C\C[C@@H](NC(=O)OCC2c3ccccc3-c3ccccc32)C(=O)O[C@@H](c2ccccc2)CNC1=O)N[C@H](CO)Cc1ccccc1`, the activation was 100% (active). Compound `COc1ccc(NC(=O)CN(C)C(=O)/C=C/c2cn(Cc3ccccc3)nc2-c2cccnc2)cc1` has an activation of -0.51%. Compound `Cc1c(C(=O)Nc2ccccn2)oc2ccc(Br)cc12` has an activation of 0.16%. Work on `Clc1ccc(CSc2nnc([C@@H]3CCCN3)o2)cc1` yielded an activation of 0.7%. `CCOC(=O)N1CCC(O)(c2cc(C)c(C)cc2C)CC1` gave an activation of 0.36%. In the case of `CCCc1nc2c(c(=O)c3ccccc3n2C)c(=O)n1C1CCCCCC1`, the activation was 32.4% (active). For `CN(c1cccc(NC(=O)c2ccc(CN3CCc4ccccc4C3)cc2)c1)S(C)(=O)=O`, the activation was -1.68%. `COCCN1C(=O)N[C@@H](CCc2ccccc2)[C@H](C(C)=O)[C@H]1C` gave an activation of 0.9%. Work on `COc1ccc(C(=O)COC(=O)COc2ccc(C)c(C)c2)cc1` yielded an activation of 0.09%. For `O=C(NCc1ccc(Cl)cc1)C(=O)NCC1CCCN1S(=O)(=O)c1cccs1` (configuration not stated), the activation was -4.11%. Compound `CCCCN(CC)C(=S)Nc1ccc2nc3n(c(=O)c2c1)CCCCC3` has an activation of 1.45%. With `COC(=O)c1sccc1NC(=O)COc1ccc(Cl)cc1` the activation was -0.33%. For `NC(=O)Nc1ccc(C(=O)OCC(=O)NC2CCCc3ccccc32)cc1` (configuration not stated), the activation was -2.79%. Work on `CN(CC(=O)Nc1cccc(F)c1)C(=O)C1CSC2(C)CCC(=O)N12` (configuration not stated) yielded an activation of 2.87%. Compound `COc1ccc(C2=NN(C(=O)c3ccccc3C(=O)O)C(c3ccccc3O)C2)cc1` (configuration not stated) has an activation of -1.79%. Compound `Cc1cccc(OCCCC(=O)Nc2ccc(S(=O)(=O)N3CCCC3)cc2)c1` has an activation of -0.19%. `CC12CN(NC(=O)c3ccc(Cl)cc3)C3(C#N)CC1CCC23C` (configuration not stated) showed an activation of -2.37%. For `CNc1nc(Nc2ccc(C)c(Cl)c2)nc(N)c1[N+](=O)[O-]`, the activation was 10.8%. In the case of `CC(=O)N1CC(C)c2scc(C)[n+]2-c2ccccc21` (configuration not stated), the activation was -0.83%. `Cc1cc(NC(=O)COc2ccccc2C#N)no1` showed an activation of 6.89%. For `CCCCCCCCCCOC(=O)Cn1c(COc2cccc(OC)c2)[n+](C)c2ccccc21`, the activation was 20.9%. In the case of `COc1ccc(C(C)(C)C)cc1NC(=O)CCN1C(=O)C2CCCCC2C1=O` (configuration not stated), the activation was 0.21%. With `O=S(=O)(/N=C(/Nc1ccccn1)c1ccccc1)c1ccc(Cl)cc1` the activation was 0.4%. `CC(=O)c1ccc(Oc2cc(C)nc(-n3nc(C)cc3C)n2)cc1` gave an activation of 16.4%.
